Measured values of several laboratories.
Each line is one published result; the experiments were not run side by side.
RPS6KA3: Ribosomal protein S6 kinase alpha-3 (RPS6KA3, Homo sapiens, UniProt P51812)
RPS6KA3 N-terminal kinase domain: Ribosomal protein S6 kinase alpha-3, N-terminal kinase domain (RPS6KA3, Homo sapiens, UniProt P51812)

CC(C)(C)c1cc(C=C(C#N)C#N)cc(Br)c1O — remaining activity (RPS6KA3; enzyme activity, inhibitor; 0.5 µM): 92.2%
Cn1cncc1[C@](O)(COc1ccc(C#N)cc1-c1ccc(OC(F)(F)F)cc1)c1ccc(C#N)cc1 — remaining binding (RPS6KA3 N-terminal kinase domain; cell-free assay, competition with immobilised ligand; 1 µM): 100%
O=c1[nH]c2ccccc2n1C1CCN(Cc2ccc(-c3[nH]c4cc5ncnc5cc4nc3-c3ccccc3)cc2)CC1 — remaining signal (RPS6KA3; cell-free assay; 0.5 µM): 96.6%
Cn1cc(-c2cc(F)cc(N3CCn4c(cc5c4CCCC5)C3=O)c2CO)cc(Nc2ccc(N3CCN(C4COC4)CC3)cn2)c1=O — inhibition (RPS6KA3; enzyme activity, inhibitor; 0.1 µM): 7%
Nc1ncc(-c2nc(N3CCOCC3)nc(N3CCOCC3)n2)c(C(F)F)n1 — remaining binding (RPS6KA3 N-terminal kinase domain; binding, competition with immobilised ligand; 10 µM): 59%
Cc1nn(C)cc1-c1nc2c(N3CCN(Cc4ccc(Cl)cc4)CC3)c(Cl)cnc2[nH]1 — remaining binding (RPS6KA3 N-terminal kinase domain; binding, competition with immobilised ligand; 1 µM): 84%
N#CC1(c2ccccn2)CCN(Cc2cc(C(=O)O)c(=O)n3ccccc23)CC1 — remaining binding (Ribosomal protein S6 kinase alpha-3, C-terminal kinase domain (RPS6KA3, Homo sapiens, UniProt P51812); cell-free assay, competition with immobilised ligand; 1 µM): 100%
COc1cc(Nc2ncc(F)c(Nc3ccc4c(n3)NC(=O)C(C)(C)O4)n2)cc(OC)c1OC — inhibition (RPS6KA3 N-terminal kinase domain; binding, competition with immobilised ligand; 10 µM): 88%
Cn1cc(-c2cccc(N3CCc4c(sc5c4CC(C)(C)C5)C3=O)c2CO)cc(Nc2ccncn2)c1=O — inhibition (RPS6KA3; enzyme activity, inhibitor; 1 µM): 1%
